Measurements reported in paper PMC7524064 (ESC Heart Failure, 2020).

Legend:
human atrial trabeculae = assay: Contractility of human atrial trabeculae
Procedure, shortened: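 Right atrial appendage trabeculae came from patients undergoing aorto-coronary bypass and were held isometric. After about 30 min equilibration they were stretched to maximal steady-state twitch force and paced at 1 Hz. Test compound (1, 3, 10 μM) or KN93 (5 μM) was washed in for 20 min. Post-rest pauses were 10, 30 and 120 s. Developed and diastolic tension were normalized to each patient's vehicle control.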

[1] = test system: murine ventricular cardiomyocytes; assay: Action potentials in murine ventricular cardiomyocytes; assay type: cell-based, mouse; details: RA608 1, 3, 10 μM; myristoylated AIP 2 μmol/L
[2] = test system: human atrial cardiomyocytes; assay: Ca sparks and SR Ca leak, confocal line scans; assay type: cell-based; details: AIP (2 μM)
Procedure, shortened: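 Myocytes on laminin-coated chambers were loaded 15 min with 10 μmol/L Fluo-4 AM plus 0.02% (w/v) pluronic acid. They were superfused with normal Tyrode solution and imaged by laser-scanning confocal line scans at room temperature. Treatments were test compound at 1, 3 or 10 μM, or myristoylated AIP at 2 μM.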

[3] = test system: human atrial cardiomyocytes; assay: Action potentials in human atrial cardiomyocytes; assay type: cell-based; details: RA608 1, 3, 10 μM; AIP
Procedure, shortened: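 Ruptured-patch whole-cell current clamp at room temperature on isolated human atrial cardiomyocytes from seven patients. Action potentials were recorded with vehicle, test compound at 1, 3 or 10 μM, or myristoylated AIP.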

| Compound | contraction amplitude after pause (human atrial trabeculae; KN93 5 μmol/L, compared with RA608) | diastolic tension normalized to vehicle (human atrial trabeculae; KN93 (5 μM)) | relaxation time (time to 80% of relaxation) (human atrial trabeculae; RA608 1, 3, 10 μM, KN93 5 μM) | AP duration (APD50) [1] | SR Ca leak vs vehicle [2] | AP duration (APD50, APD80) vs vehicle [3] |
| --- | --- | --- | --- | --- | --- | --- |
| COc1ccc(S(=O)(=O)N(CCO)c2ccccc2CN(C)C/C=C/c2ccc(Cl)cc2)cc1 [KN93] | comparable increase | only a trend to decrease | neither RA608 nor KN93 resulted in significant alterations |  |  |  |
| autocamtide‐2‐related autoinhibitory peptide [AIP] |  |  |  | no significant effect | significantly reduced | no significant effect |
